Paper PMC6848909 (British Journal of Clinical Pharmacology, 2019)
Like-named read-outs stand apart in the source and are kept apart here. Marks after values point to notes of the source that are not given here. Blank lines part the entries; values can stand above or below the compound they belong to.

Experiments:
[1] = type: in vivo, human; details: for Metabolic ratio of AUC0–inf, metabolite/belinostat / Metabolic ratio of Cmax, metabolite/belinostat: Cycle 1 Day −7, geometric mean (geometric SD)
[2] = Phase 1 safety: adverse events; type: in vivo, human
[3] = test system: solid tumours or lymphomas; assay: Tumour response by RECIST 1.1; type: in vivo, human
In short: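 CT scans were done at baseline and every 2 cycles, with response per RECIST 1.1. Dosing was IV over 30 min on days 1–5 of 21-day cycles, at doses set by liver-function cohort and dose level, after a single 400 mg/m2 dose on Cycle 1 Day −7. Cohorts were defined by bilirubin and AST relative to ULN.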

[4] = cited from earlier work
[5] = cited from earlier work; remark: listed apart in the source
[6] = patients with hepatocellular carcinoma; cited from earlier work
[7] = combination with 13‐cis‐retinoic acid; cited from earlier work
[8] = Dose level 1, mild (n = 9), at least possibly related
[9] = Dose level 1, moderate (n = 6), at least possibly related
[10] = Dose level 1, normal (n = 14), at least possibly related
[11] = Dose level 1, severe (n = 9), at least possibly related
[12] = Dose level 2, mild (n = 14), at least possibly related
[13] = Dose level 2, moderate (n = 6), at least possibly related
[14] = Dose level 2, severe (n = 5), at least possibly related
[15] = mild liver dysfunction (n = 25)
[16] = severe liver dysfunction (n = 15)

SMILES: O=C(/C=C/c1cccc(S(=O)(=O)Nc2ccccc2)c1)NO [Belinostat, belinostat]
Clearance as % of liver blood flow (extraction) ([1]; normal liver function, clearance 661 mL/min/m^2): 76% | Increase in half‐life from normal to severe ([1]; normal vs severe liver dysfunction cohort, not statistically significant): 33% | Patients with at least 1 grade ≥ 3 adverse event at least possibly related to study drug ([2]; All dose levels, all patients, n = 66): 14 (21.2) number (%) of patients | Patients with at least 1 grade ≥ 3 adverse event at least possibly related to study drug ([2]; All dose levels, mild dysfunction, n = 23): 4 (17.4) number (%) of patients | Patients with at least 1 grade ≥ 3 adverse event at least possibly related to study drug ([2]; All dose levels, moderate dysfunction, n = 12): 3 (25) number (%) of patients | Patients with at least 1 grade ≥ 3 adverse event at least possibly related to study drug ([2]; All dose levels, normal liver function, n = 14): 5 (35.7) number (%) of patients | Patients with at least 1 grade ≥ 3 adverse event at least possibly related to study drug ([2]; All dose levels, severe dysfunction, n = 17): 2 (11.8) number (%) of patients | Patients with at least 1 grade ≥ 3 adverse event at least possibly related to study drug ([2]; Dose level 1 (250 mg/m^2), severe dysfunction, n = 9): 1 (11.1) number (%) of patients | Patients with at least 1 grade ≥ 3 adverse event at least possibly related to study drug ([2]; Dose level 1 (500 mg/m^2), moderate dysfunction, n = 6): 1 (16.7) number (%) of patients | Patients with at least 1 grade ≥ 3 adverse event at least possibly related to study drug ([2]; Dose level 1 (750 mg/m^2), mild dysfunction, n = 9): 1 (11.1) number (%) of patients | Patients with at least 1 grade ≥ 3 adverse event at least possibly related to study drug ([2]; Dose level 1 (1000 mg/m^2), normal liver function, n = 14): 5 (35.7) number (%) of patients | Patients with at least 1 grade ≥ 3 adverse event at least possibly related to study drug ([2]; Dose level 1, all patients, n = 38): 8 (21.1) number (%) of patients | Anaemia, Grade 2 [2, 8]: 1 number of patients | Fatigue, Grade 2 [2, 8]: 1 number of patients | Fatigue, Grade 3 [2, 8]: 1 number of patients | Vomiting, Grade 2 [2, 8]: 1 number of patients | Anaemia, Grade 2 [2, 9]: 3 number of patients | Fatigue, Grade 2 [2, 9]: 1 number of patients | Lymphocyte count decreased, Grade 2 [2, 9]: 1 number of patients | Lymphocyte count decreased, Grade 3 [2, 9]: 1 number of patients | Anaemia, Grade 2 [2, 10]: 1 number of patients | Anaemia, Grade 3 [2, 10]: 1 number of patients | Fatigue, Grade 2 [2, 10]: 2 number of patients | Fatigue, Grade 3 [2, 10]: 1 number of patients | Lymphocyte count decreased, Grade 2 [2, 10]: 1 number of patients | Lymphocyte count decreased, Grade 3 [2, 10]: 3 number of patients | Nausea, Grade 2 [2, 10]: 3 number of patients | Vomiting, Grade 2 [2, 10]: 1 number of patients | Fatigue, Grade 2 [2, 11]: 1 number of patients | Vomiting, Grade 2 [2, 11]: 1 number of patients | Lung infection, Grade 5 ([2]; Dose level 1, severe (n = 9), possibly related): 1 number of patients | Patients with at least 1 grade ≥ 3 adverse event at least possibly related to study drug ([2]; Dose level 2 (350 mg/m^2), severe dysfunction, n = 8): 1 (12.5) number (%) of patients | Patients with at least 1 grade ≥ 3 adverse event at least possibly related to study drug ([2]; Dose level 2 (750 mg/m^2), moderate dysfunction, n = 6): 2 (33.3) number (%) of patients | Patients with at least 1 grade ≥ 3 adverse event at least possibly related to study drug ([2]; Dose level 2 (1000 mg/m^2), mild dysfunction, n = 14): 3 (21.4) number (%) of patients | Patients with at least 1 grade ≥ 3 adverse event at least possibly related to study drug ([2]; Dose level 2, all patients, n = 28): 6 (21.4) number (%) of patients | Anaemia, Grade 2 [2, 12]: 3 number of patients | Fatigue, Grade 2 [2, 12]: 2 number of patients | Fatigue, Grade 3 [2, 12]: 2 number of patients | Lymphocyte count decreased, Grade 2 [2, 12]: 4 number of patients | Nausea, Grade 2 [2, 12]: 3 number of patients | Vomiting, Grade 2 [2, 12]: 1 number of patients | Vomiting, Grade 3 [2, 12]: 1 number of patients | Anaemia, Grade 2 [2, 13]: 1 number of patients | Bilirubin increased, Grade 2 [2, 13]: 1 number of patients | Bilirubin increased, Grade 3 [2, 13]: 2 number of patients | Fatigue, Grade 2 [2, 13]: 1 number of patients | Fatigue, Grade 3 [2, 13]: 2 number of patients | Anaemia, Grade 2 [2, 14]: 1 number of patients | Lymphocyte count decreased, Grade 2 [2, 14]: 2 number of patients | Grade 2 or greater anaemia attributed to the study drug ([2]; all treated patients): 17.1% | Grade 2 or greater fatigue attributed to the study drug ([2]; all treated patients): 21.9% | Grade 2 or greater lymphopenia attributed to the study drug ([2]; all treated patients): 18.8% | Patients with grade ≥ 3 toxicity ([2]; mild cohort (4/23)): 17.4% | DLTs ([2]; mild cohort, DL 2 (1000 mg/m^2), 6 evaluable patients): no DLTs | Patients with grade ≥ 3 toxicity ([2]; moderate cohort (3/12)): 25% | DLTs ([2]; moderate cohort, DL 2 (750 mg/m^2), 3 evaluable patients): no DLTs | Patients with a grade ≥ 3 AE ([2]; normal cohort (5/14)): 35.7% | MTD ([2]; patients with mild dysfunction, same as recommended phase 2 dose): 1000 mg/m^2/day | DLTs ([2]; severe cohort, DL 1 (250 mg/m^2), 6 evaluable patients, grade 5 lung infection): 1 | Complete or partial responses ([3]; any of the 4 cohorts): No complete or partial responses | Patients with stable disease ([3]; of 47 patients evaluable for response): 28% | Patients with stable disease ([3]; of 47 patients evaluable for response, after the first 2 cycles): 13 patients | Patients with stable disease ([3]; on DL 1): 11 patients | Patients with stable disease ([3]; on DL 2): 2 patients | Time on study treatment, median ([3]; patients with stable disease): 4 21‐day cycles | Time on study treatment, range ([3]; patients with stable disease): 2–12 cycles | % of dose by glucuronidation (UGT1A1 and UGT2B7), clinical mass balance [4]: 41.4% | % of dose by methylation, clinical mass balance [4]: 1.9% | Total administered belinostat excreted unchanged in the urine [4]: up to 2% | Patients who experienced DLT ([5]; at 1200 mg/m^2/day): 3 of 5 | Recommended phase 2 dose ([5]; days 1–5 of a 21‐day cycle): 1000 mg/m^2/day | MTD (not reached at highest dose tested) [6]: ≥ 1400 mg/m^2/day | MTD (not reached) [7]: ≥ 2000 mg/m^2/day

Metabolic ratio of AUC0–inf, metabolite/belinostat [1, 15]: 21.8 (1.63) ^d | Metabolic ratio of Cmax, metabolite/belinostat [1, 15]: 3.57(1.47) ^c | Metabolic ratio of AUC0–inf, metabolite/belinostat ([1]; normal liver function (n = 14)): 18.7 (1.63) | Metabolic ratio of Cmax, metabolite/belinostat ([1]; normal liver function (n = 14)): 3.78 (1.47) | Metabolic ratio of AUC0–inf, metabolite/belinostat [1, 16]: 17.7 (1.91) | Metabolic ratio of Cmax, metabolite/belinostat [1, 16]: 2.85 (1.51)
SMILES: O=C(/C=C/c1cccc(S(=O)(=O)Nc2ccccc2)c1)NO[C@@H]1O[C@H](C(=O)O)[C@@H](O)[C@H](O)[C@H]1O [Belinostat glucuronide, belinostat glucuronide]
